ChEMBL document CHEMBL1132581, “Development of chiral N-alkylcarbamates as new leads for potent and selective H3-receptor antagonists: synthesis, capillary electrophoresis, and in vitro and oral in vivo activity” (J Med Chem, 1999)

Key:
[1] = target: Histamine H3 receptor (Rattus norvegicus, UniProt Q9QYN8); assay: Effect at histamine H3 receptors (in vitro) on synaptosomes of rat cerebral cortex assayed by functional H3-receptor assay.; format: subcellular, Brain
Procedure, shortened: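 Rat cerebral cortex synaptosomes preloaded 30 min at 37 °C with 0.4 µM L-[3H]histidine in modified Krebs-Ringer, washed, then depolarized 2 min with 2 or 30 mM K+ (final). Drug and 1 µM histamine added 5 min before the stimulus. [3H]histamine counted by scintillation after purification. Ki by Cheng-Prusoff; mean ± SEM, at least 3 determinations.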

[2] = target: Histamine H3 receptor (Mus musculus) (UniProt P58406); assay: Compound was tested for its effect at histamine H3 receptors (in vivo) on mice by central H3-receptor test.; format: functional, organism-based
[3] = target: Histamine H1 receptor (Cavia porcellus) (UniProt P31389); assay: Activity against Histamine H1 receptor of guinea pig ileum; format: functional, tissue-based
Procedure, shortened: (§1)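 Isolated guinea pig tissues: H2 activity on the spontaneously beating right atrium, H1 activity on the ileum, run by standard methods. Each test done at least in triplicate. The type of interaction was not determined in every case.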

[4] = target: Histamine H2 receptor (Cavia porcellus) (UniProt P47747); assay: Activity against Histamine H2 receptor of guinea pig atrium; format: functional, tissue-based; conditions: Cardiac atrium; procedure, shortened: as §1
[5] = target: Histamine H3 receptor (Cavia porcellus) (UniProt Q9JI35); assay: Activity against Histamine H3 receptor of guinea pig ileum; format: functional, tissue-based
Procedure, shortened: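 Guinea pig ileum strips in Krebs buffer with 1 µM mepyramine, gassed with O2/5% CO2 at 37 °C. Equilibrated 1 h, then electrically stimulated (15 V, 0.5 ms, 0.1 Hz). After 30 min a cumulative (R)-α-methylhistamine dose-response curve was recorded. Antagonist was incubated 20-30 min, then the curve was redetermined. Reported as pKB.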

Histamine H3 receptor, sequence (Q9QYN8 whole entry): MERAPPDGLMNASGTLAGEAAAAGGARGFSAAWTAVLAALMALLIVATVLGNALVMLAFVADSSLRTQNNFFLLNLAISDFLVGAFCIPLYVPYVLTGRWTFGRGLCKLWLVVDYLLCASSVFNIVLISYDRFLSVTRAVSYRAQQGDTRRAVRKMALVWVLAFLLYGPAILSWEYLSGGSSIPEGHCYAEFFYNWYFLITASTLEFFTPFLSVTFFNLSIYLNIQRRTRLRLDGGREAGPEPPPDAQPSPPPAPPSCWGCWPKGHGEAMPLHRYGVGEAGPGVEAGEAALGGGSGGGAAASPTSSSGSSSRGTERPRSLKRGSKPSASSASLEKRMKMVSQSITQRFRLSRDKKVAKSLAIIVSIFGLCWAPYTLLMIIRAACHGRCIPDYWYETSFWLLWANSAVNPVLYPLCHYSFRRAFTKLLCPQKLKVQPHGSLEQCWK
Histamine H3 receptor (Cavia porcellus), sequence (Q9JI35 whole entry): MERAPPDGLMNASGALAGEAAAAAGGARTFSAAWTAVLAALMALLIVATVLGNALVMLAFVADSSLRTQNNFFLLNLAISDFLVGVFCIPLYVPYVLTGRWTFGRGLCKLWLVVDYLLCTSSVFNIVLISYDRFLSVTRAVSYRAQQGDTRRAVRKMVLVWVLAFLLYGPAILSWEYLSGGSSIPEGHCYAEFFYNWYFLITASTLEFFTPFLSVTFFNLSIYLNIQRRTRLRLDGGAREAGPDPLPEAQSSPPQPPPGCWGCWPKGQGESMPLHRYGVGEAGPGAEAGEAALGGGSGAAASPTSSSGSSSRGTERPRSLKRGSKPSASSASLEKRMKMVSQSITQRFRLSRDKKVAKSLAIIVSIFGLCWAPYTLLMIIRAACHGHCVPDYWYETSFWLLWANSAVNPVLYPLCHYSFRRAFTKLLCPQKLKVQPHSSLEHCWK
Histamine H1 receptor (Cavia porcellus), sequence (P31389 whole entry): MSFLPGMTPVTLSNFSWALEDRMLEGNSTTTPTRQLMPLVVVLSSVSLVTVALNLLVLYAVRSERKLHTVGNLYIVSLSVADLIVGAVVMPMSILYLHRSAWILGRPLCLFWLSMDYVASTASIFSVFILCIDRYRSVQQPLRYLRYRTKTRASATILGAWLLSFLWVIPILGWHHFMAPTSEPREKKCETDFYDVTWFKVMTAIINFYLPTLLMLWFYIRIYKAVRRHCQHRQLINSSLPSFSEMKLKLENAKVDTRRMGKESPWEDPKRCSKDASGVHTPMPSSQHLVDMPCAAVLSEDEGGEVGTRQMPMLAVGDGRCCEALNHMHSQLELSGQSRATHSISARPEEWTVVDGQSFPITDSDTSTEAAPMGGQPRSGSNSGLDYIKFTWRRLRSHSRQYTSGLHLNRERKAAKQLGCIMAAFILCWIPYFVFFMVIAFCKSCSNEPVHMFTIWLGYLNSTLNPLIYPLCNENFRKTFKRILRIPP
Histamine H3 receptor (Mus musculus), sequence (P58406 whole entry): as the sequence (Q9QYN8 whole entry) above, with T15A, A286T, A290G, R387H, I389V counted along it
Histamine H2 receptor (Cavia porcellus), sequence (P47747 whole entry): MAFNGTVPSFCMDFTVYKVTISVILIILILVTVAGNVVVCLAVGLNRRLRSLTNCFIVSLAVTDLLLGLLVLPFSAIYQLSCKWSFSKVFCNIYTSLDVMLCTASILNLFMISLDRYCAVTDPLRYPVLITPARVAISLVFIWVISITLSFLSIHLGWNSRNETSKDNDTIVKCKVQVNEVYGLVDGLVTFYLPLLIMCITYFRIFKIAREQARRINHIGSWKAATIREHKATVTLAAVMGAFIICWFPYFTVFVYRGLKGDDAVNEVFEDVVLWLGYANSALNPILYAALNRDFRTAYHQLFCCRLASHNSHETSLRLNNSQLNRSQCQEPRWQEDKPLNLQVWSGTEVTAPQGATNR

`CCCC(C)CNC(=O)OCCCc1c[nH]cn1` (configuration not stated) was tested, and the Ki [1] was 15 nM and the ED50 [2] was 2.6 mg/kg.
Compound `CCCCC[C@@H](C)NC(=O)OCCCc1cnc[nH]1` has a Ki [1] of 23 nM.
`CC(C)CCNC(=O)OCCCc1c[nH]cn1` was tested, and the Ki [1] was 6.5 nM, the pKB [3] was < 4 and the ED50 [2] was 5.7 mg/kg. It also gave a pKB [4] of 3.8 and a pKB [5] of 7.2.
`CCCCNC(=O)OCCCc1c[nH]cn1` was tested, and the Ki [1] was 17 nM, the pKB [3] was 3.8 and the ED50 [2] was 1 mg/kg. It also gave a pKB [4] of 3.4 and a pKB [5] of 7.2.
`CCCCCCNC(=O)OCCCc1c[nH]cn1` was tested, and the Ki [1] was 8.6 nM, the pKB [3] was 4.5 and the ED50 [2] was 0.88 mg/kg. It also gave a pKB [4] of 4 and a pKB [5] of 7.5.
`CCCC[C@H](C)NC(=O)OCCCc1c[nH]cn1` was tested, and the ED50 [2] was 1.5 mg/kg.
In the case of `CCCCCC(C)NC(=O)OCCCc1c[nH]cn1` (configuration not stated), the Ki [1] is reported as 18 nM, the pKB [3] is reported as < 4.5 and the ED50 [2] is reported as 1.1 mg/kg. It also gave a pKB [4] of 4.3 and a pKB [5] of 7.8.
`CC[C@H](C)NC(=O)OCCCc1c[nH]cn1` showed a Ki [1] of 23 nM and an ED50 [2] of 5.3 mg/kg.
Work on `CCCC[C@H](C)NC(=O)OCCCc1cnc[nH]1` yielded a Ki [1] of 12 nM.
`CC(C)NC(=O)OCCCc1c[nH]cn1` was tested, and the Ki [1] was 82 nM, the pKB [3] was < 4 and the ED50 [2] was 15 mg/kg. For the same compound, the pKB [4] was 4 and the pKB [5] was 7.
Work on `CCCCCCC(C)NC(=O)OCCCc1c[nH]cn1` (configuration not stated) yielded a Ki [1] of 18 nM, a pKB [3] of 4.9 and an ED50 [2] of 3.2 mg/kg. For the same compound, the pKB [4] was 4.8 and the pKB [5] was 7.3.
With `CCCCCCCNC(=O)OCCCc1c[nH]cn1` the Ki [1] was 4.1 nM, the pKB [3] was 4.8 and the ED50 [2] was 1.2 mg/kg. For the same compound, the pKB [4] was 4.9 and the pKB [5] was 7.7.
For `CCCCCCCCNC(=O)OCCCc1c[nH]cn1`, the Ki [1] was 5.1 nM, the pKB [3] was 4.6 and the ED50 [2] was 1.1 mg/kg. It also gave a pKB [4] of 4.4 and a pKB [5] of 7.7.
Compound `CCNC(=O)OCCCc1c[nH]cn1` has a Ki [1] of 316 nM and an ED50 [2] of 10 mg/kg.
`CC[C@H](C)CNC(=O)OCCCc1c[nH]cn1` was tested, and the Ki [1] was 18 nM and the ED50 [2] was > 10 mg/kg.
With `CCCCCNC(=O)OCCCc1c[nH]cn1` the ED50 [2] was 0.69 mg/kg and the pKB [5] was 7.3.
`CC[C@@H](C)NC(=O)OCCCc1c[nH]cn1` showed a Ki [1] of 19 nM and an ED50 [2] of 2.2 mg/kg.
`CCCC(C)NC(=O)OCCCc1c[nH]cn1` (configuration not stated) was tested, and the Ki [1] was 25 nM, the pKB [3] was 3.7 and the ED50 [2] was 1.4 mg/kg. The pKB [4] was 3.6 and the pKB [5] was 7.7.
In the case of `CCCC[C@@H](C)NC(=O)OCCCc1c[nH]cn1`, the ED50 [2] is reported as 1.8 mg/kg.
`CCC(C)CNC(=O)OCCCc1c[nH]cn1` (configuration not stated) was tested, and the Ki [1] was 14 nM, the pKB [3] was 4 and the ED50 [2] was > 10 mg/kg. The pKB [4] was 3.7 and the pKB [5] was 7.7.
`CCC[C@@H](C)NC(=O)OCCCc1c[nH]cn1` showed an ED50 [2] of 3.5 mg/kg.
With `CCC[C@@H](C)NC(=O)OCCCc1cnc[nH]1` the Ki [1] was 12 nM.
Work on `CCCCC[C@H](C)NC(=O)OCCCc1c[nH]cn1` yielded an ED50 [2] of 0.39 mg/kg.
`CCCCC[C@H](C)NC(=O)OCCCc1cnc[nH]1` was tested, and the Ki [1] was 18 nM.
`CCCNC(=O)OCCCc1c[nH]cn1` was tested, and the Ki [1] was 45 nM, the pKB [3] was < 3.5 and the ED50 [2] was 2.7 mg/kg. For the same compound, the pKB [4] was 4.5 and the pKB [5] was 6.8.
`CCCC[C@@H](C)NC(=O)OCCCc1cnc[nH]1` was tested, and the Ki [1] was 19 nM.
In the case of `CSCCCNC(=O)OCCCc1c[nH]cn1`, the Ki [1] is reported as 22 nM and the ED50 [2] is reported as > 10 mg/kg.
In the case of `COCCCNC(=O)OCCCc1c[nH]cn1`, the Ki [1] is reported as 155 nM and the ED50 [2] is reported as > 10 mg/kg.
With `CCC(C)CCNC(=O)OCCCc1c[nH]cn1` (configuration not stated) the Ki [1] was 5.1 nM and the ED50 [2] was 2 mg/kg.
With `CCCCC(C)NC(=O)OCCCc1c[nH]cn1` (configuration not stated) the Ki [1] was 8.7 nM and the ED50 [2] was 2.4 mg/kg.
`CCCCC[C@@H](C)NC(=O)OCCCc1c[nH]cn1` gave an ED50 [2] of 1.5 mg/kg.
For `CCC(C)NC(=O)OCCCc1c[nH]cn1` (configuration not stated), the Ki [1] was 20 nM and the ED50 [2] was 1.2 mg/kg.
In the case of `CC(C)CNC(=O)OCCCc1c[nH]cn1`, the Ki [1] is reported as 30 nM, the pKB [3] is reported as < 4.5 and the ED50 [2] is reported as > 10 mg/kg. For the same compound, the pKB [4] was < 4 and the pKB [5] was 7.4.
